The text below walks through data of ChEMBL document CHEMBL1157470, “Hydrolytic reactivity trends among potential prodrugs of the O2-glycosylated diazeniumdiolate family. Targeting nitric oxide to macrophages for antileishmanial activity” (J Med Chem, 2008).

Data set [1] is described as follows: Chemical stability assessed as half life of hydrolysis in 0.0125 M sodium hydroxide buffer at pH 12.1. The class given is physicochemical. In a few lines:
(§1)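 Half-lives at 37 °C across buffers from pH 4.0 to 14 (1.0, 0.10 and 0.0125 M NaOH; 0.05 M glycine/NaOH pH 10.0; 0.10 M phosphate pH 8.1 and 7.4; 0.05 M citrate pH 4.0). UV decay of the diazeniumdiolate chromophore at λmax. First-order k from the slope of ln(At − Ainf) versus time.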

Data set [2] is described as follows: Chemical stability assessed as half life of hydrolysis in 0.05 M citrate buffer at pH 4.0. It counts as physicochemical. In a few lines: as §1
Data set [3] in a line: Chemical stability assessed as half life of hydrolysis in 0.10 M phosphate buffer at pH 7.4. The class given is physicochemical. An outline of the steps:
(§2)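 Hydrolysis at 37 °C in 1.0 M NaOH, 0.1 M phosphate pH 7.4, or 0.05 M citrate pH 3.8–4.6, followed as first-order loss of the diazeniumdiolate UV absorbance at λmax. k from the ln(At − Ainf) versus time slope; Ainf was extrapolated when the reaction was incomplete. NaOH runs were followed in a thermostated diode-array cell.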

Data set [4] can be described thus: Chemical stability assessed as half life of hydrolysis in 0.10 M phosphate buffer at pH 8.1. The class given is physicochemical. In a few lines:
as §1

Data set [5] can be described thus: Chemical stability assessed as half life of hydrolysis in 1.0 M sodium hydroxide buffer at pH 14.0. It counts as physicochemical. An outline of the steps:
as §1

Data set [6] can be described thus: Chemical stability assessed as half life of hydrolysis in 0.5 M glycine/sodium hydroxide buffer at pH 10.0. The class given is physicochemical. The settings on record: in the assay text read “0.05 M glycine” for “0.5 M glycine”. In a few lines: as §1
Data set [7] in a line: Chemical stability assessed as half life of hydrolysis in 0.10 M sodium hydroxide buffer at pH 13.0. It counts as physicochemical. An outline of the steps:
as §1

The nature of data set [8]: Stability in iNOS deficient mouse macrophage assessed as increase in nitric oxide accumulation at 0.25 mM after 24 hrs. The class given is ADME, cell-based. The settings on record: 250 µM. In a few lines:
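Glycoside (0.25 mM initial) incubated 24 h at 37 °C in PBS, in RPMI with 2.5% fetal calf serum, or in that medium while culturing iNOS-deficient mouse peritoneal macrophages. Nitrite in supernatant measured by Griess. Triplicates, mean; one of two experiments.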

Data set [9] is described as follows: Chemical stability assessed as half life of hydrolysis in 0.1 M phosphate buffer at pH 7.4. The class given is physicochemical. In a few lines:
as §2

A short description of data set [10]: Chemical stability assessed as half life of hydrolysis in at pH 14. It counts as physicochemical. The settings on record: 1.0 M NaOH. An outline of the steps:
as §2

Data set [11] is described as follows: Stability assessed as nitric oxide release in presence of Jack bean N-acetyl-glucosaminidase measured per mole of glycoside in 0.1 M phosphate buffer at pH 7.4 at 0.10 mM […]. It counts as ADME. As to conditions: pH 7.4, 100 µM. An outline of the steps: (§3)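 37 °C in 0.1 M phosphate pH 7.4 with 0.05 mM DTPA. Jack bean N-acetylglucosaminidase at 0.11 units/mL or human placenta enzyme at 0.044 units/mL; substrate 0.10 or 0.16 mM initial. NO measured by chemiluminescence until evolution stopped, with the curve integrated per mole glycoside. Nitrite in the remaining solution measured by Griess. Enzyme activity verified with PNP-NAG.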

Data set [12] can be described thus: Stability assessed as nitrite release in presence of human placenta N-acetyl-glucosaminidase measured per mole of glycoside in 0.1 M phosphate buffer at pH 7.4 at 0.10 mM by Griess reagent assay. The class given is ADME. As to conditions: pH 7.4, 100 µM. An outline of the steps:
as §3

Data set [13] is described as follows: Stability assessed as nitrite release in presence of Jack bean N-acetyl-glucosaminidase measured per mole of glycoside in 0.1 M phosphate buffer at pH 7.4 at 0.10 mM by Griess reagent assay. The settings on record: pH 7.4, 100 µM. It counts as ADME. An outline of the steps: as §3
A short description of data set [14]: Stability assessed as nitric oxide release in presence of human placenta N-acetyl-glucosaminidase measured per mole of glycoside in 0.1 M phosphate buffer at pH 7.4 at 0.10 mM […]. As to conditions: pH 7.4, 100 µM. The class given is ADME. In a few lines:
as §3

A short description of data set [15]: Chemical stability assessed as half life of hydrolysis in 0.05 M citrate buffer at pH 4.6. The class given is physicochemical. In a few lines: as §2
A short description of data set [16]: Chemical stability assessed as half life of hydrolysis in 0.05 M citrate buffer at pH 3.8. The class given is physicochemical. An outline of the steps:
as §2

Data set [17] can be described thus: Stability assessed as nitrite release in presence of human placenta N-acetyl-glucosaminidase measured per mole of glycoside in 0.1 M phosphate buffer at pH 7.4 at 0.16 mM by Griess reagent assay. The class given is ADME. As to conditions: pH 7.4, 160 µM. In a few lines:
as §3

Data set [18] in a line: Stability in iNOS-deficient mouse peritoneal macrophages in RPMI medium assessed as increase in nitric oxide release at 0.25 mM after 24 hrs. As to conditions: 250 µM.
Data set [19] can be described thus: Stability assessed as nitric oxide release in presence of human placenta N-acetyl-glucosaminidase measured per mole of glycoside in 0.1 M phosphate buffer at pH 7.4 at 0.16 mM […]. The class given is ADME. The settings on record: pH 7.4, 160 µM. In a few lines: as §3
The nature of data set [20]: Stability assessed as nitrite release in presence of Jack bean N-acetyl-glucosaminidase measured per mole of glycoside in 0.1 M phosphate buffer at pH 7.4 at 0.16 mM by Griess reagent assay. The class given is ADME. As to conditions: pH 7.4, 160 µM. An outline of the steps: as §3
Data set [21] in a line: Stability assessed as nitric oxide release in presence of Jack bean N-acetyl-glucosaminidase measured per mole of glycoside in 0.1 M phosphate buffer at pH 7.4 at 0.16 mM […]. The class given is ADME. As to conditions: pH 7.4, 160 µM. In a few lines:
as §3

As to `CCN(CC)/[N+]([O-])=N\OC1CCCCO1` (configuration not stated), the t1/2 in data set [1] is given as 3.5 min; in [2] it was 3.2 min; in data set [3] it was 3.1 min; in [4], 3.5 min; in data set [5], 2.5 min; in data set [6], 2.9 min. Besides, in [7], the t1/2 was 2.7 min.
On to `CCN(CC)/[N+]([O-])=N/O[C@@H]1O[C@H](CO)[C@@H](O)[C@H](O)[C@H]1NC(C)=O`, for which the Activity turned out to be 2 in data set [8]; 1.26 mol/mol in data set [11]; 0.24 mol/mol in [12]; 0.05 mol/mol in data set [13]; 1.73 mol/mol in data set [14]. Also, the t1/2 in data set [9] is 12 h; in data set [10] it was 0.85 h; in [15], 17 h.
Turning to `CCN(CC)/[N+]([O-])=N/O[C@H]1C[C@@H](O)[C@H](O)[C@@H](CO)O1`, the t1/2 in data set [9] came out at 12 h; in [10], 0.383 h; in [16] it was 28.8 h.
Consider `CCN(CC)/[N+]([O-])=N/O[C@@H]1O[C@H](CO)[C@@H](O)[C@H](O)[C@H]1O`, for which the t1/2 is 0.035 h in data set [10] and more than 240 h in [15].
As to `CCN(CC)/[N+]([O-])=N/O[C@H]1O[C@H](CO)[C@@H](O)[C@H](O)[C@@H]1O`, the figures for the t1/2 in [9] and in data set [10] were more than 240 h and 4.97 h, respectively.
With `CCN(CC)/[N+]([O-])=N/O[C@@H]1O[C@@H](C)[C@@H](O)[C@@H](O)[C@@H]1O`, the figures for the t1/2 in [9], in data set [10] and in [15] were more than 240 h, 0.067 h and more than 240 h, respectively.
With `CC(=O)N[C@H]1[C@H](O/N=[N+](\[O-])N2CCCC2)O[C@H](CO)[C@@H](O)[C@@H]1O`, the t1/2 in data set [9] and in data set [15] was more than 240 h throughout. The Activity in data set [17] was found to be 0.36 mol/mol; in [18], 4; in [19], 1.69 mol/mol; in data set [20], 0.12 mol/mol; in [21] it was 1.72 mol/mol.
